Legend:
[1] = tested on: U87MG tumor; experiment: In vivo NIRF optical imaging of U87MG tumor-bearing nude mice; details: for nonspecific tumor targeting / accumulation of unconjugated dye: Cy5.5 and Cy7 data not shown; for tumor to muscle ratio, time course: 1, 2 and 4 hours postinjection, in words; for tumor to muscle ratio, time course / tumor to muscle ratio: 0.5 nmol i.v.; for tumor to muscle ratio: light intensity ratio, 4 hours postinjection, mean ± SD, n = 3
[2] = tested on: murine integrin β3; experiment: Immunofluorescence colocalization in U87MG tumor sections, murine integrin β3; format: in vivo; details: 1 nmol i.v., 30 minutes postinjection; frozen tumor sections; one mouse
Summary of the method: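 Single female athymic nude mouse with subcutaneous U87MG xenograft (5 × 10⁶ cells, right front flank; tumours 100 to 300 mm³) given 1 nmol Cy5.5-labelled test compound by tail vein. Killed at 30 min, perfused with 20 mL PBS, tumour frozen-sectioned. Sections incubated 1 h at room temperature with hamster antimouse integrin β3 (1:100), then FITC secondary (1:200). Fluorescence microscopy overlay.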

[3] = for kidney uptake: 4 hours postinjection, 0.5 nmol i.v., ex vivo imaging, in words; for excretion route: inferred from kidney uptake at 4 hours postinjection
[4] = in vivo; details: female, athymic nude, mouse, U87MG tumor, iv, 0.5 nmol

Compound | nonspecific tumor targeting / accumulation of unconjugated dye [1] | tumor to muscle ratio, time course [1] | tumor to muscle ratio [1] | kidney uptake [3] | excretion route [3] | tissue uptake at 4 h [4] | further results
Cy5.5 [reference compound] | relatively high tumor-nonspecific targeting |  |  |  |  |  | 
CCN1C(=CC=CC=CC=CC2=[N+](CCCCCC(=O)O)c3ccc(S(=O)(=O)O)cc3C2(C)C)C(C)(C)c2cc(S(=O)(=O)[O-])ccc21 [Cy7, reference compound] | relatively high tumor-nonspecific targeting |  |  |  |  |  | 
CC1(C)C(/C=C/C2=C(Oc3ccc(S(=O)(=O)O)cc3)C(=C/C=C3/N(CCCCS(=O)(=O)O)c4ccc(S(=O)(=O)[O-])cc4C3(C)C)/CCC2)=[N+](CCCCCC(=O)O)c2ccc(S(=O)(=O)O)cc21 [IRDye800, reference compound] | only a lower nonspecific tumor accumulation |  |  |  |  |  | 
Cy5.5-E[PEG4-c(RGDfK)]2 [Cy5.5-PEG4-RGD2] |  |  |  |  |  |  | colocalization with murine integrin β3 [2]: good colocalization
CC1(C)C(=CC=C2CCCC(C=CC3=[N+](CCCCCC(=O)N[C@@H](CCC(=O)NCCOCCOCCOCCOCCC(=O)NCCCC[C@@H]4NC(=O)[C@@H](Cc5ccccc5)NC(=O)[C@H](CC(=O)O)NC(=O)CNC(=O)[C@H](CCCNC(=N)N)NC4=O)C(=O)NCCOCCOCCOCCOCCC(=O)NCCCC[C@@H]4NC(=O)[C@@H](Cc5ccccc5)NC(=O)[C@H](CC(=O)O)NC(=O)CNC(=O)[C@H](CCCNC(=N)N)NC4=O)c4ccc(S(=O)(=O)O)cc4C3(C)C)=C2Oc2ccc(S(=O)(=O)O)cc2)N(CCCCS(=O)(=O)[O-])c2ccc(S(=O)(=O)O)cc21 [IRDye800-PEG4-RGD2, IRDye800-E[PEG4-c(RGDfK)]2] |  | increased tumor to muscle ratios from 1 to 4 hours | 4.63 ± 0.28 | high kidney uptake | mainly excreted by the renal route | 5.87 ± 1.21 %ID/g | 
CC1(C)C(=CC=C2CCCC(C=CC3=[N+](CCCCCC(=O)N[C@@H](CCC(=O)NCCCC[C@@H]4NC(=O)[C@@H](Cc5ccccc5)NC(=O)[C@H](CC(=O)O)NC(=O)CNC(=O)[C@H](CCCNC(=N)N)NC4=O)C(=O)NCCCC[C@@H]4NC(=O)[C@@H](Cc5ccccc5)NC(=O)[C@H](CC(=O)O)NC(=O)CNC(=O)[C@H](CCCNC(=N)N)NC4=O)c4ccc(S(=O)(=O)O)cc4C3(C)C)=C2Oc2ccc(S(=O)(=O)O)cc2)N(CCCCS(=O)(=O)[O-])c2ccc(S(=O)(=O)O)cc21 [IRDye800-RGD2, IRDye800-E[c(RGDfK)]2] |  | increased tumor to muscle ratios from 1 to 4 hours | 3.31 ± 0.22 | high kidney uptake | mainly excreted by the renal route | 2.71 ± 0.77 %ID/g | 

From PMC3629979 (Molecular imaging, 2010)
